Experimental data as given in PubChem BioAssay.
Records with an inconclusive call do not appear. The source made the active and inactive calls.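 The calls were made as follows, unless noted: active = growth inhibition above 25% in both replicates, a cutoff set 3 SD above the mean; inconclusive = above 25% in only one replicate; inactive = the rest.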

What was measured:
[1] = S. cerevisiae growth inhibition in permissive medium (OD615), pilot counter-assay for S. cerevisiae lifespan shortening project, permissive growth control (AID 705); details: OD615, 24 h, at 10 µM, hits give high values
In short: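 Test system: Saccharomyces cerevisiae strain carrying genetically modified DeaD replicative-lifespan system; buffer or medium: SC raffinose/galactose permissive medium; dosing: one dose 10 µM, DMSO 0.25% final; times: 24 h exposure, 30 °C; measured by: OD at 615 nm; read-out basis: growth inhibition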

[2] = S. cerevisiae growth inhibition in restrictive medium, OD615, pilot screen, restrictive growth control, yeast lifespan reduction project (AID 706;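 active = growth inhibition above a set limit, 3 SD over mean compound inhibition, in both replicates, cut at about 43% in these data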;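 also: modified DeaD lifespan yeast strain shifted to restrictive glucose medium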); details: OD615, 48 h, at 10 µM, hits give high values
In short: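 material = engineered S. cerevisiae DeaD strain | buffer or medium = glucose-based CSMM-D restrictive medium | dosing = one concentration, 10 µM final, 0.25% DMSO | schedule = 4 h pre-growth plus 48 h compound exposure, 30 °C | detection = OD615 absorbance reading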

[3] = doxorubicin toxicity protection in MRP-1 cells – H69AR cells, CellTiter-Glo, duplicate, MRP-1 activator project, pilot screen (AID 807;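 active = viability increase at or above a cutoff of the median across tested compounds plus 3 SD, cut at about 8.5% in these data, passing the limit was not always enough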;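 also: compound pretreatment 18-22 h then 72 h combined with doxorubicin; 0% = doxorubicin alone and 100% = vehicle without doxorubicin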); details: H69AR viability with doxorubicin, CellTiter-Glo luminescence; at 10 µM; hits give high values
[4] = viability of HCT116 without oncogenic beta-catenin – human colon tumor cells, pilot screen (AID 823;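 active = cell viability at or below a set limit in both duplicate runs, the limit being the all-compound median minus 4 SD, cut at about 23% in these data, passing the limit was not always enough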;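 also: 0% = wells killed by 20 µM Hyamine and 100% = untreated DMSO cell wells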); details: HCT116 beta-catenin knockout viability, CellTiter-Glo, 60 h; at 10 µM; hits give low values
[5] = viability of PTEN-null HCT116 cells – cell-based, HCT116 clonal line, CellTiter-Glo, pilot screen (AID 824;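 active = viability at or below 27.92% in each of two runs, the all-compound median minus 4 SD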;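 also: 0% = 20 µM Hyamine control and 100% = vehicle cell control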); details: HCT116 PTEN-deleted viability, 60 h, at 10 µM, hits give low values
[6] = RAM pathway blockade in budding yeast – dse1pr::URA3 reporter, 5-FOA selection, pilot screen (AID 869;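 active = inhibition over a set limit, the all-compound mean plus 3 SD, in both replicate runs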;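 also: 0% = DMSO wells with no growth and 100% = 10 µM 1-NA-PP1 with full growth; RAM network block rescues cells from 5-FOA so hits raise OD615 growth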); details: S. cerevisiae dse1pr::URA3 5-FOA growth, OD615, 2 d; at 10 µM; hits give high values; strain carries analog-sensitive mutant Cbk1 kinase
[7] = RAM signaling pathway blockade in yeast – S. cerevisiae, Pdr1DBD-CYC8 efflux-inhibited sensitized strain, primary screen (AID 1298;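 active = RAM network inhibition above 8.4% in each of two replicates, 3 SD over the compound average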;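 also: 0% = DMSO untreated cells without growth and 100% = 10 µM 1-NA-PP1 full growth; higher means more yeast growth rescued from 5-FOA killing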); details: S. cerevisiae cbk1-as DSE1-URA3 strain, 5-FOA growth OD615, 2 d; at 50 µM; hits give high values

Cc1ccc(C(=O)CC2(O)C(=O)N(C)c3ccccc32)o1 (stereo not drawn)
inactive: growth inhibition [1] -7.12% | growth inhibition [2] -13.5% | viability increase [3] -2.33% | viability [4] 99.3% | viability [5] 96.2% | inhibition [6] 0.645% | RAM network inhibition [7] 1.32%

CCC(Oc1ccccc1)C(=O)Nc1cc(C)on1 (stereo not drawn)
inactive: growth inhibition [1] -8.55% | growth inhibition [2] -7.2% | viability increase [3] -0.57% | viability [4] 108% | viability [5] 90.2% | inhibition [6] 0.86% | RAM network inhibition [7] 0.2%

COC(=O)C1=C(O)CSC1=Nc1cccc(C(F)(F)F)c1
inactive: growth inhibition [1] -1.75% | growth inhibition [2] 8.3% | viability increase [3] -0.93% | viability [4] 101% | viability [5] 96.3% | inhibition [6] 0.625% | RAM network inhibition [7] 3.1%

CCC(Sc1nncn1C)C(=O)Nc1nnc(-c2ccccc2Cl)s1 (stereo not drawn)
inactive: growth inhibition [1] -3.46% | growth inhibition [2] 31.5% | viability increase [3] -0.85% | viability [4] 103% | viability [5] 92.5% | inhibition [6] 1.72% | RAM network inhibition [7] 2.58%

CCCC(=O)N1CC(=O)Nc2ccc(F)cc2C1c1ccccc1 (stereo not drawn)
inactive: growth inhibition [1] -5.99% | growth inhibition [2] -15.7% | viability increase [3] -1.01% | viability [4] 111% | viability [5] 92.6% | inhibition [6] 3.18% | RAM network inhibition [7] 3.75%

COc1ccc(CCNC(=O)c2c(O)c3c([nH]c2=O)CCCC3)cc1
inactive: growth inhibition [1] -0.92% | growth inhibition [2] -15.2% | viability increase [3] -0.72% | viability [4] 97.1% | viability [5] 90% | inhibition [6] 1.77% | RAM network inhibition [7] 4.09%

CCOC(=O)CCSCC(=O)Nc1nnc(C)s1
inactive: growth inhibition [1] -1.14% | growth inhibition [2] -0.57% | viability increase [3] 0.86% | viability [4] 113% | viability [5] 100% | inhibition [6] 0.55% | RAM network inhibition [7] 3.07%

CCCOc1ccc(N2C(=O)CC(N3CCN(c4ccccc4OC)CC3)C2=O)cc1 (stereo not drawn)
inactive: growth inhibition [1] 0.31% | growth inhibition [2] -41.2% | viability increase [3] 0.03% | viability [4] 97.6% | viability [5] 90.8% | inhibition [6] 2.04% | RAM network inhibition [7] 5.49%

CCOC(=O)NC(Nc1ccc(C)cn1)(C(F)(F)F)C(F)(F)F
inactive: growth inhibition [1] 11.5% | growth inhibition [2] 4.23% | viability increase [3] -1.59% | viability [4] 95.2% | viability [5] 100% | inhibition [6] 0.545% | RAM network inhibition [7] 0.7%

CCOC(=O)C1=C(C)NC(=O)NC1c1ccc(C)o1 (stereo not drawn)
inactive: growth inhibition [1] 8.61% | growth inhibition [2] 7.96% | viability increase [3] -1.92% | viability [4] 105% | viability [5] 100% | inhibition [6] 0.345% | RAM network inhibition [7] 2.74%

COc1ccccc1CC(=O)N1CCN(c2cccc(C(F)(F)F)c2)CC1
inactive: growth inhibition [1] -9.59% | growth inhibition [2] 5.32% | viability increase [3] 1.84% | viability [4] 39.9% | viability [5] 60.9% | inhibition [6] 1.1% | RAM network inhibition [7] 7.84%

O=C(NC1CCCCC1)C1CC(=O)N(c2ccc(Cl)cc2)C1 (stereo not drawn)
inactive: growth inhibition [1] -4.29% | growth inhibition [2] 1.57% | viability increase [3] -0.58% | viability [4] 95.5% | viability [5] 90.4% | inhibition [6] 1.29% | RAM network inhibition [7] 2.04%

COc1ccc(NC(=O)c2cc3ccccc3o2)cc1
inactive: growth inhibition [1] -7.97% | growth inhibition [2] 10.6% | viability increase [3] -4.64% | viability [4] 86.6% | viability [5] 75.8% | inhibition [6] 0.89% | RAM network inhibition [7] -1.4%

COc1cccc(OC)c1C(=O)Nc1nnc(C(C)C)s1
inactive: growth inhibition [1] -6.36% | growth inhibition [2] 6.23% | viability increase [3] -1.98% | viability [4] 89.9% | viability [5] 85.1% | inhibition [6] 2.25% | RAM network inhibition [7] 0.97%

CC(C)N(Cc1nc(-c2ccccc2)no1)C(=O)c1ccc(Cl)cc1
inactive: growth inhibition [1] -9.85% | growth inhibition [2] -12% | viability increase [3] 2.12% | viability [4] 80.7% | viability [5] 76.2% | inhibition [6] 3.25% | RAM network inhibition [7] 6.42%

CCCc1[nH]nc2c1C(C1CCCCC1)C(C#N)=C(N)O2 (stereo not drawn)
inactive: growth inhibition [1] -4.03% | growth inhibition [2] -0.785% | viability increase [3] -6.54% | inhibition [6] 2.06% | RAM network inhibition [7] 1.58%
active: viability [4] 12.5% | viability [5] 21.4%

CCN(CC)CC(=O)n1c2c(c3ccccc31)CCCC2
inactive: growth inhibition [1] 4.59% | growth inhibition [2] -2.73% | viability increase [3] -1.1% | viability [4] 94.5% | viability [5] 99.5% | inhibition [6] 0.57% | RAM network inhibition [7] 0.67%

COc1ccc(Cl)cc1NC(=O)c1nc2nc(C)cc(C(F)F)n2n1
inactive: growth inhibition [1] -3.76% | growth inhibition [2] -10.8% | viability increase [3] -4.12% | viability [4] 94.4% | viability [5] 88.4% | inhibition [6] 2.35% | RAM network inhibition [7] 2.1%

COC(=O)c1cc(-c2ccc3c(c2)OCO3)nc2ccccc12
inactive: growth inhibition [1] -14.1% | growth inhibition [2] -4.56% | viability increase [3] -0.1% | viability [4] 73.6% | viability [5] 76.3% | inhibition [6] 3.49% | RAM network inhibition [7] 8.14%

O=C(Nc1sc2c(c1C(=O)NCC1CCCO1)CCCC2)c1cccs1 (stereo not drawn)
inactive: growth inhibition [1] -11.2% | growth inhibition [2] 5.31% | viability increase [3] -3.45% | viability [4] 85.9% | viability [5] 86.6% | inhibition [6] 1% | RAM network inhibition [7] 4.75%

O=C(NCC1CCCO1)c1ccc2nc(N3CCCCC3)sc2c1 (stereo not drawn)
inactive: growth inhibition [1] -2.59% | growth inhibition [2] -4.53% | viability increase [3] -0.46% | viability [4] 102% | viability [5] 96.8% | inhibition [6] 2.37% | RAM network inhibition [7] 1.03%

O=C1c2oc3ccc(F)cc3c(=O)c2C(c2ccc(F)cc2)N1CCCN1CCOCC1 (stereo not drawn)
inactive: growth inhibition [1] -1.14% | growth inhibition [2] 6.59% | viability increase [3] 0.11% | viability [4] 106% | viability [5] 97.5% | inhibition [6] 1.92% | RAM network inhibition [7] -0.47%

Cn1nc(-c2ccc(Cl)cc2)c2cc(C(=O)N3CCN(c4ccccn4)CC3)sc21
inactive: growth inhibition [1] -0.13% | growth inhibition [2] 28.7% | viability increase [3] -5.31% | viability [4] 37% | viability [5] 35.1% | inhibition [6] -0.47% | RAM network inhibition [7] 4.7%

COc1cccc(NC(=O)CN2C(=O)COc3ccc(Cl)cc32)c1
inactive: growth inhibition [1] -12.2% | growth inhibition [2] -17.7% | viability increase [3] -0.8% | viability [4] 90% | viability [5] 84.7% | inhibition [6] 0.405% | RAM network inhibition [7] 0.31%
